Where two headings read alike, the source gives them in different places.

Assay [1] concerns the target T1, Escherichia coli GUS (EcGUS) (Escherichia coli, UniProt P05804). Description: EcGUS inhibition assay. The format is biochemical. The settings on record: for percentage inhibition rate of EcGUS: compounds at 100 μM, pNPG as substrate; for inhibition at 100 µM: read-out: percentage inhibition rate of EcGUS.
For assay [2], the target named is T1, Escherichia coli GUS (EcGUS). Description: Inhibition kinetics. The class given is biochemical. The settings on record: pNPG as substrate; for type of inhibition of EcGUS: Lineweaver-Burk plot. In short, it runs like this: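 Recombinant EcGUS was expressed in E. coli BL21(DE3) carrying pET28a-EcGUS. The enzyme hydrolysed pNPG, and activity was read as para-nitrophenyl released. Test compound stocks were 10 mM in DMSO. pNPG and inhibitor concentrations were varied. Inhibition type came from where the regression lines intercept on Lineweaver-Burk plots, and Ki was then calculated. Runs were in triplicate, repeated twice, reported as mean ± SD.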

[3] abbreviates: read-out: IC50 against EcGUS, pNPG 250 µM, PBS pH 7.4, 37 °C, 30 min.

T1 sequence (P05804 whole entry): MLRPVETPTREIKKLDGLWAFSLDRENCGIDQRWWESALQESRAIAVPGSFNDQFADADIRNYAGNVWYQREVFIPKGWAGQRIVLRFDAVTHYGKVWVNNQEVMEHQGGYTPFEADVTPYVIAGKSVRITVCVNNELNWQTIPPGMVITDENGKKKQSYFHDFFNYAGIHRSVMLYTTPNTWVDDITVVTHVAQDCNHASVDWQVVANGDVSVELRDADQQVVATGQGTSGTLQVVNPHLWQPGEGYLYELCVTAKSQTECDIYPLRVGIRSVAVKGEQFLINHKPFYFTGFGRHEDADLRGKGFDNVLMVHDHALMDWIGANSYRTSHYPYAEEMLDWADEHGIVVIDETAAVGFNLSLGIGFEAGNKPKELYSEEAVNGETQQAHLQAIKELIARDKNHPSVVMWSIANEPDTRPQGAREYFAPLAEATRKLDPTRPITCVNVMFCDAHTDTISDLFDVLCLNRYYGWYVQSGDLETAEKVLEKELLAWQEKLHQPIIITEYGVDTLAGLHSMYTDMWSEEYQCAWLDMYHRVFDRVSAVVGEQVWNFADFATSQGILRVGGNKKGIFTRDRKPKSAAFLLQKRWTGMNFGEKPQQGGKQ

The term IC50 denotes the midpoint of a concentration-inhibition curve. What is called Ki is a dissociation constant, usually derived from enzyme kinetics or from competition with a known ligand. On to `CCOC(=O)/C=C/c1ccc(O)c(O)c1` [CAEE, caffeic acid ethyl ester], for which, in assay [1], the “percentage inhibition rate of EcGUS” value came to 97.1 ± 0.2%. Moreover, the IC50 in assay [1] (setting [3]) is 7 µM. Moreover, in assay [2], the “type of inhibition of EcGUS” value is “competitive”. In addition, the Ki in assay [2] (read-out: Ki (inhibition constant) against EcGUS) was determined as 2.7 µM.
On to `O=C(O)[C@@H](O)[C@H]1OC(=O)[C@H](O)[C@H]1O` [DSL, D-glucaric acid-1,4-lactone, reference compound], for which the “percentage inhibition rate of EcGUS” value in assay [1] was found to be 48.7 ± 1.2%. Also, the IC50 in assay [1] (setting [3]) is 67.1 µM.
The term inhibition denotes the change of the read-out against control, counted positive when it falls. On to `C[C@@H]1O[C@@H](O[C@@H]2[C@@H](O)[C@H](OCCc3ccc(O)c(O)c3)O[C@H](CO)[C@H]2OC(=O)/C=C/c2ccc(O)c(O)c2)[C@H](O)[C@H](O)[C@H]1O` [acteoside], for which, in assay [1], the IC50 was 3.2 µM and the inhibition at 100 µM was 88 ± 2.2%. The “type of inhibition of EcGUS” value in assay [2] was “mixed-type”.
With `COc1ccc(CCO[C@@H]2O[C@H](CO[C@@H]3OC[C@H](O)[C@H](O)[C@H]3O)[C@@H](OC(=O)/C=C/c3ccc(O)c(OC)c3)[C@H](O[C@@H]3O[C@@H](C)[C@H](O)[C@@H](O)[C@H]3O)[C@H]2O)cc1O` [angoroside C], the IC50 in assay [1] (setting [3]) is over 100 µM.
Turning to `C[C@@H]1O[C@@H](OC[C@H]2O[C@@H](OCCc3ccc(O)c(O)c3)[C@H](OC(=O)/C=C/c3ccc(O)c(O)c3)[C@@H](O)[C@@H]2O)[C@H](O)[C@H](O)[C@H]1O` [forsythoside H], the IC50 in assay [1] (setting [3]) came to 22.2 µM.
Regarding `C[C@@H]1O[C@@H](O[C@@H]2[C@@H](O)[C@H](OCCc3ccc(O)c(O)c3)O[C@H](COC(=O)/C=C/c3ccc(O)c(O)c3)[C@H]2O)[C@H](O)[C@H](O)[C@H]1O` [isoacteoside], in assay [1], half-maximal inhibition (IC50) was put at 8.8 µM and the inhibition at 100 µM turned out to be 77%. Besides, in assay [2], the “type of inhibition of EcGUS” value was “mixed-type”.
For `C[C@@H]1O[C@@H](OC[C@H]2O[C@@H](OCCc3ccc(O)c(O)c3)[C@H](O)[C@@H](OC(=O)/C=C/c3ccc(O)c(O)c3)[C@@H]2O)[C@H](O)[C@H](O)[C@H]1O` [isoforsythiaside], in assay [1] (setting [3]), the IC50 is 7.6 µM. Further, the “type of inhibition of EcGUS” value in assay [2] is listed as “mixed-type”.
For `COc1ccc(CCO[C@@H]2O[C@H](CO)[C@@H](OC(=O)/C=C/c3ccc(O)c(OC)c3)[C@H](O[C@@H]3O[C@@H](C)[C@H](O)[C@@H](O)[C@H]3O)[C@H]2O)cc1O` [martynoside] the same measures were 14.3 µM and “mixed-type”.
Consider acetylacteoside, for which, in assay [2], the “type of inhibition of EcGUS” value is listed as “mixed-type”.
